Reference: ChEMBL document CHEMBL1131501, “Cytotoxic activities of Mannich bases of chalcones and related compounds” (J Med Chem, 1998)

What was measured:
Assay type in all cases: functional, cell-based
Tumor Cell line = experiment: Evaluation for cytotoxicity to human tumor cell lines.
How it was run: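 Panel of about 55-60 human tumor lines (leukemia, melanoma, non-small cell lung, colon, CNS, ovarian, renal, prostate, breast) exposed to 10⁻⁸ to 10⁻⁴ M. Growth inhibition was read as intact-cell recovery relative to vehicle control after 48 h.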

P388 = experiment: Inhibition of proliferation of murine P388 cells; conditions: Mus musculus
Homo sapiens [1] = species on record: Homo sapiens; experiment: Concentration required to inhibit 50% growth of Human CEM T-lymphocytes cells; conditions: CCRF-CEM
Homo sapiens [2] = species on record: Homo sapiens; experiment: Concentration required to inhibit 50% growth of human Molt 4/C8 T-lymphocyte cells; conditions: Molt4/C8
L1210 = experiment: Concentration required to inhibit 50% growth of L1210 leukemia cells; conditions: Mus musculus

| SMILES | IC50 (P388) | IC50 (L1210) | IC50 (Tumor Cell line) | IC50 (Homo sapiens [1]) | IC50 (Homo sapiens [2]) |
| --- | --- | --- | --- | --- | --- |
| CN(C)Cc1cc(C(=O)/C=C/c2ccc(/C=C/C(=O)c3cc(CN(C)C)c(O)c(CN(C)C)c3)cc2)cc(CN(C)C)c1O |  |  | 26.9 µM |  |  |
| CN(C)Cc1cc(C(=O)/C=C/c2cc(F)ccc2F)cc(CN(C)C)c1O | 8.86 µM | 15.9 µM |  | 2.91 µM | 15.4 µM |
| O=C(/C=C/c1ccc(Cl)cc1Cl)c1ccc(O)cc1 | 7.89 µM | 25.2 µM |  | 10.2 µM | 13.9 µM |
| O=C(/C=C/c1ccccc1)c1ccccc1 [CHALCONE] | 9.63 µM | 41.4 µM | 8.32 µM | 12.5 µM | 12.7 µM |
| O=C(/C=C/c1ccccc1)c1cc(CN2CCOCC2)c(O)c(CN2CCOCC2)c1 | 10.3 µM | 15.7 µM | 14.5 µM | 6.11 µM | 17.2 µM |
| Cc1ccc(/C=C/C(=O)c2ccc(O)cc2)cc1 | 5.51 µM | 24.7 µM |  | 11.3 µM | 25.4 µM |
| CN(C)Cc1cc(C(=O)/C=C/c2ccc(F)cc2)cc(CN(C)C)c1O | 26.9 µM | 16.9 µM | 20 µM | 13.8 µM | 17.2 µM |
| CN(C)Cc1cc(/C=C/C(=O)c2ccc(Br)cc2)cc(CN(C)C)c1O | 15.1 µM | 32.3 µM |  | 21.9 µM | 39.2 µM |
| O=C(/C=C/c1ccccc1)c1ccc(O)cc1 [4'-HYDROXYCHALCONE] | 3.12 µM | 23.5 µM |  | 14.7 µM | 13.1 µM |
| CN(C)Cc1cc(C(=O)/C=C/c2ccc(O)cc2)cc(CN(C)C)c1O | > 50 µM | 54 µM | 39.8 µM | 39.1 µM | 44.3 µM |
| O=C(/C=C/c1ccc(Br)cc1)c1ccc(O)cc1 | 16.6 µM | 13.2 µM |  | 1.98 µM | 6.07 µM |
| O=C(/C=C/c1ccccc1Cl)c1ccc(O)cc1 | 6.85 µM | 24.5 µM |  | 13.9 µM | 18.2 µM |
| COc1ccc(/C=C/C(=O)c2ccc(O)cc2)cc1 | 8.7 µM | 32.2 µM |  | 5.9 µM | 27.9 µM |
| COc1ccc(/C=C/C(=O)c2ccc(OC(=O)/C=C/c3ccccc3)cc2)cc1 | 10.2 µM | 39.5 µM |  | 10.8 µM | 27.9 µM |
| O=C(/C=C/c1ccc(O)cc1)c1ccc(Cl)c(Cl)c1 | 8.53 µM | 33.8 µM |  | 20 µM | 10.8 µM |
| O=C(/C=C/c1ccc(O)cc1)c1ccccc1 [4-HYDROXYCHALCONE] | 14.3 µM | 37.9 µM |  | 9.31 µM | 8.58 µM |
| O=C(/C=C/c1ccc(/C=C/C(=O)c2ccc(O)cc2)cc1)c1ccc(O)cc1 | 0.564 µM | 395 µM | 93.3 µM | 78.6 µM | 30.3 µM |
| CN(C)Cc1cc(C(=O)/C=C/c2ccccc2)cc(CN(C)C)c1O | 29.6 µM | 17.7 µM | 21.9 µM | 19.6 µM | 20.7 µM |
| CN(C)Cc1cc(/C=C/C(=O)c2ccccc2)cc(CN(C)C)c1O | > 50 µM | 108 µM |  | 22.1 µM | 98 µM |
| O=C(/C=C/c1ccc(F)cc1)c1ccc(O)cc1 | 8.55 µM | 15.7 µM |  | 3.3 µM | 16.1 µM |
| O=C(/C=C/c1ccccc1)Oc1ccc(C(=O)/C=C/c2ccc(Cl)cc2)cc1 | 3.82 µM | 265 µM |  | 45.3 µM | 220 µM |
| O=C(/C=C/c1cccc(Cl)c1)c1ccc(O)cc1 | 2.82 µM | 21.2 µM |  | 5.4 µM | 6.8 µM |
| Cc1ccc(/C=C/C(=O)c2cc(CN(C)C)c(O)c(CN(C)C)c2)cc1 | 30.8 µM | 40.1 µM | 17.8 µM | 35.2 µM | 40.2 µM |
| O=C(/C=C/C=C/c1ccccc1)c1ccc(O)cc1 | 8.83 µM | 33.8 µM |  | 10 µM | 30.8 µM |
| COc1ccc(/C=C/C(=O)c2cc(CN(C)C)c(O)c(CN(C)C)c2)cc1 | 44.1 µM | 25.8 µM | 29.5 µM | 14.8 µM | 25.3 µM |
| O=C(/C=C/c1ccccc1)Oc1ccc(C(=O)/C=C/c2ccccc2)cc1 | 4.62 µM | 46.5 µM |  | 13.2 µM | 39.2 µM |
| N[C@@H](Cc1ccc(N(CCCl)CCCl)cc1)C(=O)O |  |  | 26.3 µM |  |  |

The remaining molecules from weak to strong by IC50 (L1210), led by results:

| IC50 (P388) | IC50 (L1210) | SMILES | IC50 (Tumor Cell line) | IC50 (Homo sapiens [1]) | IC50 (Homo sapiens [2]) |
| --- | --- | --- | --- | --- | --- |
| 11.7 µM | 13.1 µM | O=C(/C=C/c1ccc(Cl)c(Cl)c1)c1ccc(O)cc1 |  | 1.71 µM | 5.66 µM |
| 2.49 µM | 13 µM | O=C(/C=C/c1ccc(C(F)(F)F)cc1)c1ccc(O)cc1 |  | 1.88 µM | 6.33 µM |
| 0.864 µM | 12.2 µM | O=C(/C=C/c1cc(F)ccc1F)c1ccc(O)cc1 |  | 3.57 µM | 7.88 µM |
| 5.45 µM | 9.32 µM | CN(C)Cc1cc(/C=C/C(=O)c2ccc(Cl)c(Cl)c2)cc(CN(C)C)c1O |  | 10.4 µM | 12.4 µM |
| 3.67 µM | 9.07 µM | O=C(/C=C/c1ccc(Cl)cc1)c1ccc(O)cc1 |  | 3.47 µM | 6.91 µM |
| 17.7 µM | 8.73 µM | CN(C)Cc1cc(C(=O)/C=C/c2ccc([N+](=O)[O-])cc2)cc(CN(C)C)c1O | 8.91 µM | 1.75 µM | 4.82 µM |
| 13.7 µM | 8.33 µM | CN(C)Cc1cc(C(=O)/C=C/c2ccc(Cl)cc2)cc(CN(C)C)c1O | 10 µM | 6.48 µM | 8.41 µM |
|  | 8.29 µM | CN(C)Cc1cc(C(=O)/C=C/c2c(F)cccc2Cl)cc(CN(C)C)c1O | 9.12 µM | 7.74 µM | 7.92 µM |
| 3.67 µM | 8.14 µM | CN(C)Cc1cc(C(=O)/C=C/c2ccc(C(F)(F)F)cc2)cc(CN(C)C)c1O |  | 1.56 µM | 8.3 µM |
| 13.1 µM | 7.32 µM | O=C(/C=C/c1ccc([N+](=O)[O-])cc1)c1ccc(O)cc1 |  | 2.23 µM | 5.94 µM |
| 10.9 µM | 7.09 µM | CN(C)Cc1cc(C(=O)/C=C/c2ccc(Br)cc2)cc(CN(C)C)c1O | 6.31 µM | 4.78 µM | 8.42 µM |
| 13.2 µM | 6.84 µM | CN(C)Cc1cc(C(=O)/C=C/c2ccccc2Cl)cc(CN(C)C)c1O | 9.55 µM | 8.08 µM | 7.13 µM |
| 8.66 µM | 5.96 µM | CN(C)Cc1cc(C(=O)/C=C/c2cccc(Cl)c2)cc(CN(C)C)c1O | 4.68 µM | 2.68 µM | 5.75 µM |
| 5.44 µM | 5.28 µM | CN(C)Cc1cc(C(=O)/C=C/c2ccc(Cl)cc2Cl)cc(CN(C)C)c1O | 3.09 µM | 4.87 µM | 5.74 µM |
| 3.17 µM | 5.15 µM | O=C(/C=C/c1c(Cl)cccc1Cl)c1ccc(O)cc1 |  | 1.36 µM | 5.15 µM |
| 5.92 µM | 3.83 µM | CN(C)Cc1cc(C(=O)/C=C/c2c(Cl)cccc2Cl)cc(CN(C)C)c1O | 5.88 µM | 4.33 µM | 5.38 µM |
| 5.09 µM | 2.49 µM | CN(C)Cc1cc(C(=O)/C=C/c2ccc(Cl)c(Cl)c2)cc(CN(C)C)c1O | 2.35 µM | 2.48 µM | 6.99 µM |
